Where a SMILES comes first, the peptide text is derived from it. [ ]: non-standard residue; d: D form. The star is where a group is joined. Phe(4-guanidino) = N=C(N)Nc1ccc(C[C@H](N)C(=O)O)cc1; Phe(4-NH2) = Nc1ccc(C[C@H](N)C(=O)O)cc1; Tryptamide = c1ccc2c(CCN*)c[nH]c2c1; βAla = NCCC(=O)O
Experiments:
[1] = test system: DU-145; assay: Cytotoxicity against human DU145 cells assessed as effect on live cells >10 uM after 1.5 hrs by propidium iodide-staining based FACS analysis; format: cell-based; settings: du-145, 1.5 h
Outline: (§1)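 DU145 cells (200 000 per well) exposed to peptides in serum-free medium for 1.5 h at 1, 10, 50 and 100 µM, or 1, 10, 15, 20, 30, 50, 100 µM for the dose-response set. Cells trypsinized, washed, resuspended in PBS, PI added (final 10 µg/mL), fluorescence read by flow cytometry; IC50(PI) from the dose-response curve; at least two independent experiments.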

[2] = Half life in human plasma by ion chromatogram-based analysis; format: ADME, cell-free
Outline: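 Peptide at 50 µM was incubated at 37 °C in human serum from male AB plasma. At each time point, plasma was precipitated with MeOH containing Fmoc-Leu-OH internal standard, centrifuged and filtered. Samples were analysed by UPLC-MS. The peptide/standard ratio of total ion chromatogram peak area was expressed relative to 0 h.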

[3] = biological target: Furin (Homo sapiens, UniProt P09958); assay: Inhibition of recombinant human furin expressed in S2 insect cells using pyroGlu-Arg-Thr-Lys-Arg-AMC peptide as substrate after 1 hr by spectrofluorometry
Furin, sequence (P09958 whole entry): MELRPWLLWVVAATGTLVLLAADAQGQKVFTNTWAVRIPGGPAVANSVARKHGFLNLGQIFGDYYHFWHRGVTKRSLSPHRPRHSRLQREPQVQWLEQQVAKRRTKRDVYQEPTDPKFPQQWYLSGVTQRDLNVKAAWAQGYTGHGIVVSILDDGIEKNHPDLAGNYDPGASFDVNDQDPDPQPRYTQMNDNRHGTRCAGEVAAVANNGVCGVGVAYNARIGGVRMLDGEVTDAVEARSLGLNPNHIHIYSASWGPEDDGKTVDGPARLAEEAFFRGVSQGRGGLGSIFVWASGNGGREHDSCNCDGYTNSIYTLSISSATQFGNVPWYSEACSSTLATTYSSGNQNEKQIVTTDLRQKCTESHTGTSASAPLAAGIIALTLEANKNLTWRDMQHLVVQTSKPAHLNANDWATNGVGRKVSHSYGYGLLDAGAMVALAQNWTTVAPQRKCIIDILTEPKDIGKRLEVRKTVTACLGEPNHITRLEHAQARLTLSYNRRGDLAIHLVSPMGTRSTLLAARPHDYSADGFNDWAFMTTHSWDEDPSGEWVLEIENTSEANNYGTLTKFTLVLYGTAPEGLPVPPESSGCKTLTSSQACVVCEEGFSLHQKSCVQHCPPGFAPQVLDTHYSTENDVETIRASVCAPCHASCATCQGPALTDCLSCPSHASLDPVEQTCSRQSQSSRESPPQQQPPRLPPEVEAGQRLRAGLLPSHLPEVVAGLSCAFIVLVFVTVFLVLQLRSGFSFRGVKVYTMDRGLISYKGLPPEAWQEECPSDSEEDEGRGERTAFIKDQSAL
Outline: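 Furin was human recombinant from S2 insect cells, purified. Buffer 100 mM HEPES pH 7.5, 1 mM CaCl2, 1 mM β-mercaptoethanol, 1.8 g/L BSA. Substrate 100 µM per well, inhibitors 0–10 µM, 2 units enzyme. Real-time fluorescence (ex 370/em 460 nm) over 1 h. Ki by Cheng–Prusoff; duplicate or triplicate.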

[4] = test system: DU-145; assay: Antiproliferative activity against human DU145 cells after 72 hrs by MTT assay; format: functional, cell-based; settings: DU-145, 72 h
Outline: (§2)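 MTT assay run 72 h. Seeding was ~1500 cells/well for DU145 and ~2500 cells/well for LNCaP, in RPMI 1640 with 5% FBS (DU145) or 10% FBS (LNCaP). Medium was changed after 24 h, then inhibitor added at 1–300 µM or 1–150 µM. MTT was added at 1 g/L final for 4 h and formazan dissolved in 2-propanol/HCl. Readings were relative to vehicle (water, 0.1% DMSO). IC50 was from at least two independent experiments.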

[5] = species on record: Homo sapiens; assay: Selectivity ratio of Ki for recombinant human furin to Ki for recombinant human PACE4
Outline: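 Ki values came from human recombinant enzymes expressed in S2 insect cells. Furin was assayed in 100 mM HEPES pH 7.5, 1 mM CaCl2, 1 mM β-mercaptoethanol and 1.8 g/L BSA. PACE4 was assayed in 20 mM Bis-Tris pH 6.5, 1 mM CaCl2 and 1.8 g/L BSA. Substrate was pERTKR-AMC at 100 µM, with inhibitor at 0–10 µM. Fluorescence (ex 370/em 460 nm) was read for 1 h, and Ki derived by Cheng-Prusoff.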

[6] = test system: LNCaP; assay: Antiproliferative activity against human LNCAP cells after 72 hrs by MTT assay; format: functional, cell-based; outline: as §2
[7] = biological target: T1, Proprotein convertase subtilisin/kexin type 6 (Homo sapiens, UniProt P29122); assay: Inhibition of recombinant human PACE4 expressed in S2 insect cells using pyroGlu-Arg-Thr-Lys-Arg-AMC peptide as substrate after 1 hr by spectrofluorometry
T1 sequence (P29122 whole entry): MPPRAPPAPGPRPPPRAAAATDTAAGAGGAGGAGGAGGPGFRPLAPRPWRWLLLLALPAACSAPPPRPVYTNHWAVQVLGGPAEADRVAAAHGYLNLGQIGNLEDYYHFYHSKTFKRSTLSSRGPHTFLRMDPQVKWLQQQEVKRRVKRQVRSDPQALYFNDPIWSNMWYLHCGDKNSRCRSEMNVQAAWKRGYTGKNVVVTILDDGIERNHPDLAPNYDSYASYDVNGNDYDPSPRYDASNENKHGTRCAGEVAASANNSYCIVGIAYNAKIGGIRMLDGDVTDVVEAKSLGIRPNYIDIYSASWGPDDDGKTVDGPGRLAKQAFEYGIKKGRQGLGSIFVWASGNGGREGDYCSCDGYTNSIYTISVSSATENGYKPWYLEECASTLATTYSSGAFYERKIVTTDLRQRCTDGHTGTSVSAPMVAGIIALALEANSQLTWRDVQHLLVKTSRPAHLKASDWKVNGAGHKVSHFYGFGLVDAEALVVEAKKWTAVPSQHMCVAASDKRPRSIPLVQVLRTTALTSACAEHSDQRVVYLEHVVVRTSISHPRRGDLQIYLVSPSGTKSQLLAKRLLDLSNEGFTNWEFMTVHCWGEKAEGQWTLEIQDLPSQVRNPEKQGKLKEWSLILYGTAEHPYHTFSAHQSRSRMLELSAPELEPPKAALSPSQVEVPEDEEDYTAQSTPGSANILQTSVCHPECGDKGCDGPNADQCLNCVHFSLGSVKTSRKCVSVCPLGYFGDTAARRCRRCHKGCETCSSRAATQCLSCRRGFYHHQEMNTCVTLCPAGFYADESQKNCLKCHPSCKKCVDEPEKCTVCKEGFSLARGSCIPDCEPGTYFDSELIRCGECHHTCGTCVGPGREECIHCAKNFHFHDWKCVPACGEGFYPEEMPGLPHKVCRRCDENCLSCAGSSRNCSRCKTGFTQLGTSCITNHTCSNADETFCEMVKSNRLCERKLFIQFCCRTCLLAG
Outline: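 Human recombinant PACE4 made in S2 insect cells and purified. Assay buffer 20 mM Bis-Tris pH 6.5, 1 mM CaCl2, 1.8 g/L BSA. Substrate 100 µM per well, inhibitors 0–10 µM, 2 units enzyme. Fluorescence (ex 370/em 460 nm) followed in real time for 1 h. Ki from IC50 by Cheng–Prusoff; duplicate or triplicate.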

[8] = Drug uptake in human DU145 cells at 1 uM after 1 hr using FITC labelled compound by flow cytometric analysis relative to FITC-[betaAla]-LLLLRVKR-NH2 peptide; format: ADME, cell-based; settings: du-145, 1 h
Outline: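 DU145 cells were plated at 200000 per dish and grown 48 h at 37 °C. They were exposed to 1 µM N-terminally FITC-labelled peptide for 1 h at 37 °C, then trypsinized, washed and resuspended in PBS. PI at 10 µg/mL was added to gate out dead cells. Parallel tubes were quenched with 0.04% trypan blue to remove membrane-bound signal. Flow cytometry counted at least 10000 events.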

[9] = test system: DU-145; assay: Antiproliferative activity against human DU145 cells up to 300 uM after 72 hrs by MTT assay relative to control; format: functional; outline: as §2
[10] = test system: LNCaP; assay: Antiproliferative activity against human LNCAP cells up to 300 uM after 72 hrs by MTT assay relative to control; format: functional; outline: as §2
[11] = test system: DU-145; assay: Cytotoxicity against human DU145 cells assessed as effect on live cells up to 100 uM after 1.5 hrs by propidium iodide-staining based FACS analysis; format: cell-based; settings: du-145, 1.5 h; outline: as §1

Row | Molecule | Ki [3] [nM] | IC50 [4] [nM] | Ratio Ki [5] | Ki [7] [nM] | further results
1 | CC(=O)N[C@H](CC(C)C)C(=O)N[C@@H](CC(C)C)C(=O)N[C@@H](CC(C)C)C(=O)N[C@@H](CC(C)C)C(=O)N[C@@H](CCCNC(=N)N)C(=O)N[C@H](C(=O)N[C@@H](CCCCN)C(=O)N[C@@H](CCCNC(=N)N)C(=O)NCCc1ccc(C(=N)N)cc1)C(C)C | 700 | 41000 | 10 | 68 | IC50 [6]: 67000 nM
2 | CC(C)C[C@H](NC(=O)CCN)C(=O)N[C@@H](CC(C)C)C(=O)N[C@@H](CC(C)C)C(=O)N[C@@H](CC(C)C)C(=O)N[C@@H](CCCNC(=N)N)C(=O)N[C@H](C(=O)N[C@@H](CCCCN)C(=O)N[C@@H](CCCNC(=N)N)C(=O)NCCc1c[nH]c2ccccc12)C(C)C (H-[βAla]LLLLRVKR-Tryptamide) | – | – | – | – | fold change (FC) [8]: 3.5
3 | CC(C)C[C@H](NC(=O)CCN)C(=O)N[C@@H](CC(C)C)C(=O)N[C@@H](CC(C)C)C(=O)N[C@@H](CC(C)C)C(=O)N[C@@H](CCCNC(=N)N)C(=O)N[C@H](C(=O)N[C@@H](CCCCN)C(=O)N[C@@H](CCCNC(=N)N)C(=O)N[C@@H](CCCCN)C(N)=O)C(C)C (H-[βAla]LLLLRVKRK-NH2) | – | – | – | – | Drug uptake [8]: Active
4 | CC(C)C[C@H](NC(=O)CCN)C(=O)N[C@@H](CC(C)C)C(=O)N[C@@H](CC(C)C)C(=O)N[C@@H](CC(C)C)C(=O)N[C@@H](CCCNC(=N)N)C(=O)N[C@H](C(=O)N[C@@H](CCCCN)C(=O)N[C@@H](CCCNC(=N)N)C(=O)N[C@@H](CCCNC(=N)N)C(N)=O)C(C)C (H-[βAla]LLLLRVKRR-NH2) | – | – | – | – | Drug uptake [8]: Active
5 | CC(C)C[C@H](NC(=O)CCN)C(=O)N[C@@H](CC(C)C)C(=O)N[C@@H](CC(C)C)C(=O)N[C@@H](CC(C)C)C(=O)N[C@@H](CCCNC(=N)N)C(=O)N[C@H](C(=O)N[C@@H](CCCCN)C(=O)N[C@@H](CCCNC(=N)N)C(=O)N[C@@H](Cc1c[nH]c2ccccc12)C(N)=O)C(C)C (H-[βAla]LLLLRVKRW-NH2) | – | – | – | – | fold change (FC) [8]: 2
6 | Ac-LLLLRVKR-NH2 | – | – | 20 | – | –
7 | Ac-LLLLRVKRG-NH2 | 500 | – | 11 | 44 | Activity [9]: <50%
8 | Ac-LLLLRVKRK-NH2 | 2600 | 130000 | 17 | 150 | Activity [11]: Non-Toxic
9 | Ac-LLLLRVKRL-NH2 | 990 | 90000 | 6 | 170 | –
10 | Ac-LLLLRVKRP-NH2 | 990 | 210000 | 4 | 250 | –
11 | Ac-LLLLRVKRR-NH2 | 2500 | 71000 | 16 | 160 | Activity [10]: <50%; Activity [11]: Non-Toxic

More lines, main results first:

Row | Ki [3] [nM] | IC50 [4] [nM] | Ratio Ki [5] | Ki [7] [nM] | Molecule | further results
12 | 280 | 14000 | 4 | 70 | CC(=O)N[C@H](CC(C)C)C(=O)N[C@@H](CC(C)C)C(=O)N[C@@H](CC(C)C)C(=O)N[C@@H](CC(C)C)C(=O)N[C@@H](CCCNC(=N)N)C(=O)N[C@H](C(=O)N[C@@H](CCCCN)C(=O)N[C@@H](CCCNC(=N)N)C(=O)NCCc1c[nH]c2ccccc12)C(C)C | Activity [1]: Toxic; half-life [2]: 48 min; IC50 [6]: 18000 nM
13 | 130 | 139000 | 4 | 32 | CC(=O)N[C@@H](CC(C)C)C(=O)N[C@@H](CC(C)C)C(=O)N[C@@H](CC(C)C)C(=O)N[C@@H](CC(C)C)C(=O)N[C@@H](CCCNC(=N)N)C(=O)N[C@H](C(=O)N[C@@H](CCCCN)C(=O)N[C@@H](CCCNC(=N)N)C(=O)N[C@@H](Cc1ccc(N)cc1)C(N)=O)C(C)C (Ac-LLLLRVKR[Phe(4-NH2)]-NH2) | IC50 [6]: 170000 nM
14 | 140 | 83000 | 13 | 11 | CC(=O)N[C@@H](CC(C)C)C(=O)N[C@@H](CC(C)C)C(=O)N[C@@H](CC(C)C)C(=O)N[C@@H](CC(C)C)C(=O)N[C@@H](CCCNC(=N)N)C(=O)N[C@H](C(=O)N[C@@H](CCCCN)C(=O)N[C@@H](CCCNC(=N)N)C(=O)N[C@@H](Cc1ccc(NC(=N)N)cc1)C(N)=O)C(C)C (Ac-LLLLRVKR[Phe(4-guanidino)]-NH2) | IC50 [6]: 92000 nM
15 | 210 | 160000 | 6 | 37 | Ac-LLLLRVKRA-NH2 | –
16 | 74 | 230000 | 2 | 30 | Ac-LLLLRVKRD-NH2 | –
17 | 260 | – | 4 | 58 | Ac-LLLLRVKRE-NH2 | Activity [9]: <50%
18 | 74 | 70000 | 4 | 20 | Ac-LLLLRVKRF-NH2 | IC50 [6]: 170000 nM
19 | 140 | – | 4 | 33 | Ac-LLLLRVKRH-NH2 | Activity [9]: <50%
20 | 290 | 72000 | 5 | 64 | Ac-LLLLRVKRI-NH2 | Activity [10]: <50%
21 | 170 | 130000 | 5 | 32 | Ac-LLLLRVKRM-NH2 | –
22 | 130 | – | 5 | 28 | Ac-LLLLRVKRN-NH2 | Activity [9]: <50%
23 | 190 | 210000 | 5 | 43 | Ac-LLLLRVKRQ-NH2 | –
24 | 330 | 240000 | 5 | 64 | Ac-LLLLRVKRS-NH2 | –
25 | 100 | 170000 | 5 | 22 | Ac-LLLLRVKRT-NH2 | –
26 | 200 | 170000 | 5 | 38 | Ac-LLLLRVKRV-NH2 | –
27 | 110 | 25000 | 4 | 29 | Ac-LLLLRVKRW-NH2 | Activity [1]: Toxic; IC50 [6]: 31000 nM
28 | 64 | 100000 | 2 | 29 | Ac-LLLLRVKRY-NH2 | –

Reference: ChEMBL document CHEMBL4229560, “Increasing C-Terminal Hydrophobicity Improves the Cell Permeability and Antiproliferative Activity of PACE4 Inhibitors against Prostate Cancer Cell Lines” (J Med Chem, 2018)
